Experimental data from ChEMBL document CHEMBL4270616, “Asymmetrical meta-methoxylated diarylpentanoids: Rational design, synthesis and anti-cancer evaluation in-vitro” (Eur J Med Chem, 2018).
pIC50: −log10 of the molar value. Active and inactive are the calls of the source.

Key:
[1] = test system: SW-620; test: Induction of apoptosis in human SW620 cells assessed as early apoptotic cells at 2.5 uM after 72 hrs by Annexin V-FITC/propidium iodide staining based flow cytometry (reference value: 2.1%); format: functional
[2] = test system: SW-620; test: Induction of apoptosis in human SW620 cells assessed as late apoptotic cells at 1.25 uM after 72 hrs by Annexin V-FITC/propidium iodide staining based flow cytometry (reference value: 0.29%); format: functional
[3] = test system: SW-620; test: Induction of apoptosis in human SW620 cells assessed as late apoptotic cells at 10 uM after 48 hrs by Annexin V-FITC/propidium iodide staining based flow cytometry (reference value: 0.2%); format: functional
[4] = test system: SW-620; test: Induction of apoptosis in human SW620 cells assessed as live cells at 5 uM after 72 hrs by Annexin V-FITC/propidium iodide staining based flow cytometry (reference value: 97.34%); format: functional
[5] = test system: SW-620; test: Cytotoxicity against human SW620 cells assessed as inhibition of cell proliferation at 20 uM after 72 hrs by MTT assay relative to control; format: functional; settings: SW-620, 72 h
Outline: (§1)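 Single-concentration screen at 20 μM with 72 h exposure in DMEM with 10% FBS, final DMSO 0.1%. Read-out was MTT (5 mg/mL, 4 h, 37°C), DMSO solubilisation and absorbance at 570 nm, expressed as percent inhibition. Lines reaching a threshold percentage went on to IC50 determination.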

[6] = test system: SW-620; test: Induction of apoptosis in human SW620 cells assessed as necrotic cells at 10 uM after 48 hrs by Annexin V-FITC/propidium iodide staining based flow cytometry (reference value: 0.23%); format: functional
[7] = test system: NHDF; test: Cytotoxicity against NHDF after 72 hrs by MTT assay; format: cell-based; settings: Homo sapiens
Outline: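 NHDF grown in DMEM with 5% FBS at 37°C, 5% CO2. Seeded at 1500-5000 cells/well, 24 h, then compound added in DMSO-containing medium (final DMSO 0.1%) for 72 h. MTT (5 mg/mL in medium) added for 4 h at 37°C, formazan dissolved in DMSO, absorbance read at 570 nm.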

[8] = test system: SW-620; test: Induction of apoptosis in human SW620 cells assessed as necrotic cells at 5 uM after 72 hrs by Annexin V-FITC/propidium iodide staining based flow cytometry (reference value: 0.27%); format: functional
[9] = test system: SW-620; test: Induction of apoptosis in human SW620 cells assessed as necrotic cells at 5 uM after 24 hrs by Annexin V-FITC/propidium iodide staining based flow cytometry (reference value: 0.15%); format: functional
[10] = test system: SW-620; test: Inhibition of colony formation in human SW620 cells at 1.25 to 5 uM after 10 days by crystal violet staining based assay; format: functional, cell-based
Outline: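 SW620 cells seeded at 1000 cells/well in DMEM and incubated overnight at 37°C, 5% CO2. Compound-containing medium was given for ten days and renewed every three days. Cells were then washed with PBS, fixed 15 min in 4% paraformaldehyde, stained 10 min with 0.5% (w/v) crystal violet, washed, air-dried and photographed. Colony formation was quantified from the images.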

[11] = test system: SW-620; test: Induction of apoptosis in human SW620 cells assessed as late apoptotic cells at 1.25 uM after 48 hrs by Annexin V-FITC/propidium iodide staining based flow cytometry (reference value: 0.2%); format: functional
[12] = test system: SW-620; test: Induction of apoptosis in human SW620 cells assessed as late apoptotic cells at 1.25 uM after 24 hrs by Annexin V-FITC/propidium iodide staining based flow cytometry (reference value: 0.43%); format: functional
[13] = test system: MCF7; test: Cytotoxicity against human MCF7 cells assessed as inhibition of cell proliferation at 20 uM after 72 hrs by MTT assay relative to control; format: functional; settings: MCF7, 72 h; outline: as §1
[14] = test system: SW-620; test: Induction of apoptosis in human SW620 cells assessed as late apoptotic cells at 5 uM after 48 hrs by Annexin V-FITC/propidium iodide staining based flow cytometry (reference value: 0.2%); format: functional
[15] = test system: SW-620; test: Induction of apoptosis in human SW620 cells assessed as early apoptotic cells at 1.25 uM after 48 hrs by Annexin V-FITC/propidium iodide staining based flow cytometry (reference value: 2.75%); format: functional
[16] = test system: SW-620; test: Induction of apoptosis in human SW620 cells assessed as early apoptotic cells at 2.5 uM after 48 hrs by Annexin V-FITC/propidium iodide staining based flow cytometry (reference value: 2.75%); format: functional
[17] = test system: SW-620; test: Induction of apoptosis in human SW620 cells assessed as necrotic cells at 2.5 uM after 72 hrs by Annexin V-FITC/propidium iodide staining based flow cytometry (reference value: 0.27%); format: functional
[18] = test system: SW-620; test: Induction of apoptosis in human SW620 cells assessed as necrotic cells at 2.5 uM after 48 hrs by Annexin V-FITC/propidium iodide staining based flow cytometry (reference value: 0.23%); format: functional
[19] = test system: SW-620; test: Cytotoxicity against human SW620 cells after 72 hrs by MTT assay; format: functional, cell-based; settings: SW-620, 72 h
Outline: (§2)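 Tumour lines kept in DMEM with 10% FBS and 1% penicillin/streptomycin at 37°C, 5% CO2. Seeded at 1500-5000 cells/well by doubling time and size, 24 h, then compound in DMSO-containing medium (final DMSO 0.1%) for 72 h. MTT (5 mg/mL) 4 h at 37°C, DMSO solubilisation, absorbance at 570 nm.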

[20] = test system: SW-620; test: Cell cycle arrest in human SW620 cells assessed as decrease in G0/G1 phase after 24 hrs by propidium iodide staining based flow cytometry; format: functional
[21] = test system: SW-620; test: Induction of apoptosis in human SW620 cells assessed as early apoptotic cells at 5 uM after 24 hrs by Annexin V-FITC/propidium iodide staining based flow cytometry (reference value: 2.35%); format: functional
[22] = test system: SW-620; test: Induction of apoptosis in human SW620 cells assessed as necrotic cells at 1.25 uM after 72 hrs by Annexin V-FITC/propidium iodide staining based flow cytometry (reference value: 0.27%); format: functional
[23] = test system: SW-620; test: Induction of apoptosis in human SW620 cells assessed as early apoptotic cells at 5 uM after 72 hrs by Annexin V-FITC/propidium iodide staining based flow cytometry (reference value: 2.1%); format: functional
[24] = test system: MCF7; test: Cytotoxicity against human MCF7 cells after 72 hrs by MTT assay; format: functional, cell-based; settings: MCF7, 72 h; outline: as §2
[25] = test system: SW-620; test: Induction of apoptosis in human SW620 cells assessed as live cells at 1.25 uM after 48 hrs by Annexin V-FITC/propidium iodide staining based flow cytometry (reference value: 96.26%); format: functional
[26] = test system: SW-620; test: Induction of apoptosis in human SW620 cells assessed as late apoptotic cells at 2.5 uM after 48 hrs by Annexin V-FITC/propidium iodide staining based flow cytometry (reference value: 0.2%); format: functional
[27] = test system: SW-620; test: Induction of apoptosis in human SW620 cells assessed as early apoptotic cells at 1.25 uM after 24 hrs by Annexin V-FITC/propidium iodide staining based flow cytometry (reference value: 2.35%); format: functional
[28] = test system: A549; test: Cytotoxicity against human A549 cells assessed as inhibition of cell proliferation at 20 uM after 72 hrs by MTT assay relative to control; format: functional; settings: A549, 72 h; outline: as §1
[29] = test system: SW-620; test: Induction of apoptosis in human SW620 cells assessed as live cells at 10 uM after 24 hrs by Annexin V-FITC/propidium iodide staining based flow cytometry (reference value: 97.03%); format: functional
[30] = test system: SW-620; test: Induction of apoptosis in human SW620 cells assessed as late apoptotic cells at 5 uM after 24 hrs by Annexin V-FITC/propidium iodide staining based flow cytometry (reference value: 0.43%); format: functional

| Structure (SMILES) | Activity [1] [%] | Activity [2] [%] | Activity [3] [%] | Activity [4] [%] | inhibition at 20 µM [5] [%] | Activity [6] [%] | pIC50 [7] | Activity [8] [%] | Activity [9] [%] | inhibition [10] | Activity [11] [%] | Activity [12] [%] | inhibition at 20 µM [13] [%] | Activity [14] [%] | Activity [15] [%] | Activity [16] [%] | Activity [17] [%] | Activity [18] [%] | pIC50 [19] | Activity [20] | further results |
| --- | --- | --- | --- | --- | --- | --- | --- | --- | --- | --- | --- | --- | --- | --- | --- | --- | --- | --- | --- | --- | --- |
| COc1ccc(/C=C2\CCC/C(=C\c3cc(OC)c(OC)c(OC)c3)C2=O)cc1OC | 14.37 | 1.3 | 75.36 | 3.13 | > 50 | 1.3 | 5.24 | 0.33 | 0.36 | Active | 0.37 | 0.31 | > 50 | 60.42 | 6.01 | 12.28 | 1.36 | 0.55 | 5.74 | Dose-dependent effect | Activity [21]: 40.26%; Activity [22]: 0.35%; Activity [23]: 3.48%; pIC50 [24]: 5.80; Activity [25]: 82.82%; Activity [26]: 6.7%; Activity [27]: 9.26%; inhibition at 20 µM [28]: > 50%; Activity [29]: 46.2%; Activity [30]: 0.35% |
| COc1ccc(/C=C2\CCC/C(=C\c3cccc(O)c3)C2=O)cc1OC | 4.52 | 1.82 | 71.12 | 6.2 | > 50 | 1.06 | 5.17 | 1.23 | 0.35 | Active | 0.92 | 0.31 | > 50 | 40.61 | 4.11 | 4.43 | 0.78 | 0.44 | 5.72 | Dose-dependent effect | Activity [21]: 23.28%; Activity [22]: 0.63%; Activity [23]: 10.2%; pIC50 [24]: 5.54; Activity [25]: 94.54%; Activity [26]: 3.83%; Activity [27]: 4.33%; inhibition at 20 µM [28]: > 50%; Activity [29]: 50.73%; Activity [30]: 2.26% |
